Data on six compounds can be found in paper PMC6713505 (Science Advances, 2019).

The subject of test [1] is FL transporter-2 (Blon_2202–2204). It counts as cell-based, B. infantis JCM 1222^T. As to conditions: for change in concentration of each HMO in culture supernatant (consumption): MS554 expressing FL transporter-2, growth on 0.5% (w/v) purified HMO mixture. Summed up: (§1)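 The host was B. longum 105-A ΔlnbX ΔgltA carrying pMSK65, which encodes intracellular HMO-degrading exo-glycosidases. It was transformed with the transporter gene cluster or an empty vector. Cultures grew anaerobically at 37°C in MRS-CS with 0.5% (w/v) purified HMO mixture, Lac, 2′-FL, 3-FL, LDFT or LNFP I. OD600 was followed in technical duplicates. Supernatant HMOs were fluorescence-labelled and measured by HPLC against a maltoheptaose internal standard, in technical triplicates; means ± SD.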

Test [2] relates to FL transporter-1 (Blon_0341–0343). It counts as cell-based, B. infantis JCM 1222^T. The note with it: for change in concentration of each HMO in culture supernatant (consumption): MS554 expressing FL transporter-1, growth on 0.5% (w/v) purified HMO mixture. The method, boiled down: as §1
The next test has as its system B. infantis JCM 1222^T. The class given is cell-based. The note with it: 0.5% (w/v) sugar. Summed up: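 B. infantis JCM 1222T wild type and FL transporter mutants were grown anaerobically at 37°C in MRS-CS broth (0.34% w/v sodium ascorbate, 0.02% w/v cysteine-HCl). Each broth carried 0.5% (w/v) of Gal, 2′-FL, 3-FL, LDFT, LNFP I or purified HMO mixture. The HMO mixture was purified from pooled breast milk and contained 2% (w/w) Lac impurity. Growth was followed over time in biological duplicates, reported as means ± SD.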

`CC(=O)N[C@H]1[C@H](O[C@H]2[C@@H](O)[C@@H](CO)O[C@@H](O[C@H]3[C@H](O)[C@@H](O)C(O)O[C@@H]3CO)[C@@H]2O)O[C@H](CO)[C@@H](O[C@@H]2O[C@H](CO)[C@H](O)[C@H](O)[C@H]2O)[C@@H]1O` (mixture of isomers) [LNnT, lacto-N-neotetraose]: the “change in concentration of each HMO in culture supernatant (consumption)” value (“change in concentration of each HMO” for short) in test [1] and in test [2] was “invariant” throughout. As for `OC[C@H]1O[C@@H](O[C@H]2[C@H](O)[C@@H](O)C(O)O[C@@H]2CO)[C@H](O)[C@@H](O)[C@H]1O` (mixture of isomers) [Lac, lactose], the “growth on sugar as carbon source” value in test [1] (MS554 expressing FL transporter-2, 0.5% (w/v) sugar, OD600) was “indistinguishable from the control strain”; in test [2] (MS554 expressing FL transporter-1, 0.5% (w/v) sugar, OD600), “indistinguishable from the control strain”.

Consider `O=C[C@H](O)[C@@H](O)[C@@H](O)[C@H](O)CO` [Gal, galactose], for which the “growth of WT and the four mutants of B. infantis” value in the test with B. infantis JCM 1222^T is reported as “grew at similar rates”.

`CC(=O)N[C@H]1[C@H](O[C@H]2[C@@H](O)[C@@H](CO)O[C@@H](O[C@@H]([C@H](O[C@@H]3O[C@@H](C)[C@@H](O)[C@@H](O)[C@@H]3O)[C@@H](O)C=O)[C@H](O)CO)[C@@H]2O)O[C@H](CO)[C@@H](O[C@@H]2O[C@@H](C)[C@@H](O)[C@@H](O)[C@@H]2O)[C@@H]1O[C@@H]1O[C@H](CO)[C@H](O)[C@H](O)[C@H]1O` [LNDFH II]: the “change in concentration of each HMO” value in test [1] and in test [2] was “invariant” in each case. As for `CC(=O)N[C@H]1[C@H](O[C@H]2[C@@H](O)[C@@H](CO)O[C@@H](O[C@H]3[C@H](O)[C@@H](O)C(O)O[C@@H]3CO)[C@@H]2O)O[C@H](CO)[C@@H](O)[C@@H]1O[C@@H]1O[C@H](CO)[C@H](O)[C@H](O)[C@H]1O` (some centres unmarked) [LNT, lacto-N-tetraose], the “change in concentration of each HMO” value in test [1] and in test [2] was “invariant” throughout.

With “lacto-N-difucohexaose (LNDFH) I [LNDFH I]”, the “change in concentration of each HMO” value in test [1] and in test [2] was “invariant” each time.
